# EBNA-1 inhibitor = EBNA-1 DNA-binding inhibitors, primary screen, biochemical, fluorescence polarization | inhibition, % at 14.8 µM | actives 0.34% (n = 300,000) | AID 1950, 2009; in the data active = inhibition above about 28%
# ZTA counter = ZTA (EBV) inhibition in EBNA-1 counter-screen; P03206; ZTA-DNA binding, fluorescence polarization; inhibition, % at 11 µM; actives 0.15% (n = 320,000); in the data active = inhibition above about 33%
# core dimer inh = inhibitors of HCV core protein dimerization, primary screen, biochemical, TR-FRET, high-throughput; TR-FRET GST/Flag-core106 dimerization, 1536-well; inhibition, % at 5 µM; actives 0.33% (n = 300,000); AID 1899, 2009;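 active = inhibition above the mean of all tested compounds plus 3 SD, set per screening campaign, cut at about 45% in these data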
#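 assay system = GST-tagged and Flag-tagged HCV core protein residues 1-106 | controls = unlabelled core106 and no-GST-core106 wells | incubation = compound-protein-antibody incubation 4 h at 22.5 °C | probe or stimulus = Eu donor and XL665 acceptor anti-tag antibodies | read-out = % inhibition based on acceptor/donor emission ratio | signal = TR-FRET 671 and 617 nm emission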
# HCV NS3 hel inh = inhibitors of HCV NS3 helicase, primary screen, biochemical, Cy5 molecular beacon fluorescence; Hepatitis C virus NS3 helicase; NS3 helicase DNA unwinding; inhibition, % at 10.9 µM; actives 0.56% (n = 290,000); AID 1800, 2009;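 active = inhibition above the mean of all tested compounds plus 3 SD, set per campaign, cut at about 35% in these data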;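 also: 0% = DMSO wells and 100% = thioflavine S control wells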
#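 Assay system: hepatitis C virus NS3 helicase domain fragment enzyme. Also added: annealed dual-labelled DNA beacon duplex, ATP-started. Timing: 1 h reaction at 25 °C, ATP-initiated. Technique: Cy5 fluorescence at 0 and 60 min, beacon hairpin quenching. Evaluation: % inhibition of unwinding. Replication: one well per compound.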
# PP1 counter = PP1-alpha phosphatase inhibitors, primary screen, counter-screen for PP5 inhibitor project, biochemical, fluorescence, OMFP substrate, single point; Serine/threonine-protein phosphatase PP1-alpha catalytic subunit (Homo sapiens), P62136; purified PP1alpha; inhibition, % at 6.7 µM; actives 0.9% (n = 320,000); AID 2235, 2010;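 active = inhibition above the mean inhibition of all tested compounds plus 3 SD, computed separately for each screening campaign, cut at about 15% in these data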
# Target sequence (P62136 whole entry, looked up): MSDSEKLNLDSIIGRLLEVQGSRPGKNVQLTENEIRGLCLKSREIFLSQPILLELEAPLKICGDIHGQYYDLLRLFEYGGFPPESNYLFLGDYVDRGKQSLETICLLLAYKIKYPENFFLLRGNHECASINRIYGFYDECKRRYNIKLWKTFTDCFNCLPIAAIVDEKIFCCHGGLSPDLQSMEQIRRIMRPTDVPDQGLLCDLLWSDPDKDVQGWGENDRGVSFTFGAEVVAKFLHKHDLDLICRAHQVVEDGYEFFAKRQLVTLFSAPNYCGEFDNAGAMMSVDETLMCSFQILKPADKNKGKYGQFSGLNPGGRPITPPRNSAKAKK
# NS3 helicase cf = HCV NS3 helicase inhibitors, retest, confirmation, biochemical, Cy5 molecular beacon fluorescence, triplicate; shares compounds with HCV NS3 hel inh; NS3 helicase DNA unwinding; inhibition, % at 10.9 µM; actives 31% (n = 1,600); AID 1943, 2009;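 active = inhibition above the mean of all tested compounds plus 3 SD, cutoff set per campaign, cut at about 36% in these data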
# FID counter trip = compounds displacing fluorescent DNA intercalator, artefact control for HCV NS3 helicase inhibitor project, biochemical, FID fluorescence, triplicate; shares compounds with HCV NS3 hel inh; actives 4% (n = 1,600); DNA fluorescent intercalator displacement; inhibition, % at 7.9 µM; AID 1945, 2009; in the data active = inhibition above about 37%;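 also: 0% = vehicle and 100% = reference compound; higher means more displacement of ethidium bromide from the DNA hairpin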
# An asterisk follows results filed as active; x = no result shown; + = active, no number. Hits are enriched below; roughly 1.9% of the tested compounds scored in any of these assays.
SMILES,EBNA-1 inhibitor,ZTA counter,core dimer inh,HCV NS3 hel inh,PP1 counter,NS3 helicase cf,FID counter trip
O=C(NNc1ccc([N+](=O)[O-])cc1)c1ccccc1Cl,5,-3,-4,-2,1,x,x
Cc1nn(-c2ccccn2)c2c1C(c1c(F)cccc1Cl)C1=C(N2)c2ccccc2C1=O (stereo not given),1,7,16,-7,17*,x,x
CC(C)C/C(O)=C/c1nc2cc(Cl)ccc2oc1=O,-6,-25,-16,38*,7,-1,12
c1ccc(-c2csc(Nc3cccnc3)n2)nc1,-5,4,-5,0,-2,x,x
Cc1cc(O)c(C(=O)/C=C/c2ccccc2Br)c(=O)o1,-1,-4,13,48*,12,17,7
CC(=O)c1cccc(NC(=S)NCCCCc2ccccc2)c1,-8,-8,3,-16,-1,x,x
O=C(NNC(=S)NCC1CCCO1)c1cc(Br)ccc1Cl (stereo not given),8,-8,-4,-2,1,x,x
O=C(COc1ccccc1)NC(=S)Nc1cccc2cc(O)ccc12,16,-7,12,-10,2,x,x
NC1=C(c2ccccc2)C(=O)NC1=O,6,3,-2,37*,-5,-11,20
N#Cc1c(-c2cccs2)nc(SCc2ccc(Cl)cc2)[nH]c1=O,x,x,x,48*,x,60*,35
Brc1cccc(OCCSc2ncccn2)c1,-12,-6,4,4,-1,x,x
CCN(CC)S(=O)(=O)c1ccc(OC)c(NC(=O)/C=C/c2ccco2)c1,-5,3,0,63*,1,-17,-20
Cc1ccc(N2C(=O)/C(=C\c3ccco3)SC2=S)cc1,4,-14,37,31,3,x,x
Cc1cccc(OCC(=O)NCCCNC(=O)c2ccc(C)nc2)c1,4,-11,-21,9,3,x,x
CCOc1cccc(NC(=O)/C(C#N)=C\c2cn(CC(=O)O)c3ccccc23)c1,-9,-17,9,40*,1,49*,-7
COc1cc2c(cc1OC)C(=O)N1[C@H]3c4ccccc4OC[C@@H]3[C@H](c3ccccc3)[C@]1(C)C(=O)N2,15,20,25,x,-2,x,x
Cc1cccc(C)c1-n1c(C)cc(/C=N/NC(N)=S)c1C,-8,-5,14,7,4,x,x
C#CCOCCOCCOCCNc1nc(N2CCN(C(=O)CCCCCCCCCCNC(=O)[C@H](CCCCN)n3cc(C)nn3)CC2)nc(N2CCN(C(=O)CCCCCCCCCCNC(=O)[C@H](CCCCN)n3cc(CCCC(=O)O)nn3)CC2)n1,10,8,-17,x,2,x,x
Cc1ccc(Oc2ccc(OCC(=O)NC(CC(C)C)C(=O)O)cc2)cc1 (stereo not given),-4,-8,-2,45*,-6,39*,-25
Cc1nn(C)c(C(=O)N/N=C/c2ccc(C(F)(F)F)cc2)c1[N+](=O)[O-],-6,6,-3,1,-3,x,x
Cc1nnc(SCC2=C(C(=O)O)N3C(=O)C(NC(=O)c4cc(F)c(F)cc4Cl)C3SC2)s1 (stereo not given),3,-7,1,36*,0,11,-23
O=C1CC2c3ccccc3C1C1C(=O)N(CCc3ccccc3)C(=O)C21 (stereo not given),7,-9,8,6,-1,x,x
COc1ccc(-c2nnn(CC(=O)N(Cc3ccco3)C(C(=O)NCC3CCCO3)c3ccco3)n2)cc1 (stereo not given),2,2,6,45*,0,-9,-32
Cc1ccc(-c2cc(-c3ccco3)c(C#N)c(=O)[nH]2)cc1,-10,5,14,42*,12,26,-1
C=CCN1C(=O)/C(=C/c2ccc(-c3ccc(F)cc3)o2)SC1=S,19,16,22,78*,0,-10,21

# Compound activity from PubChem.
